Assay [1] has as its target Cytochrome c (Bos taurus) (UniProt P62894). The assay is described as follows: Induction of chemical modification in bovine heart cytochrome c tertiary structure in phosphate buffer assessed as intact band at 695 nm at pH 7.4 after overnight incubation by UV-vis spectrophotometry. The essentials: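 Cytochrome c modified overnight at 37 °C in 50 mM phosphate pH 7.4 with BAMF. UV–vis absorbance scanned 600–800 nm to monitor the 695 nm Met-80–heme ligand band, compared with native protein.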

Assay [2] deals with Lysozyme C (Gallus gallus) (UniProt P00698). The assay can be described thus: Induction of chemical modification in chicken egg white lysozyme assessed as exposure of hydrophobic core at 0.3 to 1.2 mM by ANS staining-based fluorescence assay. The essentials: (§1)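 Proteins (50 µM) modified overnight at 37 °C with BAMF (0.3–1.2 mM) in 50 mM phosphate pH 7.4, then measured at 5 µM. ANS was used at 16-fold over protein. Excitation 360 nm, emission 400–600 nm, slits 10 nm, 3 mm quartz cell. Blanks subtracted, each spectrum at least three times.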
Lysozyme C (Gallus gallus), sequence (P00698 whole entry): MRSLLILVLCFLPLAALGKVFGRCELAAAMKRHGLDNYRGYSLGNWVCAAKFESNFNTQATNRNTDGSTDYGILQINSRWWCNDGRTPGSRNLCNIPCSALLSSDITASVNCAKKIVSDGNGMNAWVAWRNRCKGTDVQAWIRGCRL

Assay [3] concerns the target Cytochrome c (Bos taurus) (UniProt P62894). The assay can be described thus: Induction of chemical modification in bovine heart cytochrome c assessed as denaturation temperature at 1.2 mM by UV-vis spectrophotometry (Tm = 56.5 +/- 0.1 degC).
Assay [4] shares this target. The assay can be described thus: Induction of chemical modification in bovine heart cytochrome c assessed as additional peaks at 1.2 mM at pH 7.4 by ESI-MS spectroscopic technique.
Assay [5] has the same target. The assay is described as follows: Induction of chemical modification in bovine heart cytochrome c assessed as denaturation temperature at 0.3 mM by UV-vis spectrophotometry (Tm = 56.5 +/- 0.1 degC).
Assay [6] deals with Lysozyme C (Gallus gallus) (UniProt P00698). The assay can be described thus: Induction of chemical modification in chicken egg white lysozyme tertiary structure assessed as effect on adduct formation at 0.3 to 1.2 mM by circular dichroism analysis. (Circular dichroism is the unequal absorption of left and right circularly polarised light.)
In assay [7] the target is Cytochrome c (Bos taurus) (UniProt P62894). The assay can be described thus: Induction of chemical modification in bovine heart cytochrome c assessed as exposure of hydrophobic core at 0.3 to 1.2 mM by ANS staining-based fluorescence assay. The essentials: as §1
Cytochrome c (Bos taurus), sequence (P62894 whole entry): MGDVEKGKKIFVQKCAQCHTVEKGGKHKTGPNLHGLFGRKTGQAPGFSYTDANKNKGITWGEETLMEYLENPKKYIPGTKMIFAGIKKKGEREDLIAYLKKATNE
Assay [8] has the same target. The assay is described as follows: Induction of chemical modification in bovine heart cytochrome c in phosphate buffer assessed as disappearance of peak at 530 nm and appearance of new peaks at 522 and 551 nm at pH 7.4 after overnight incubation by UV-vis spectrophotometry. The essentials: (§2)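 Cytochrome c (50 µM) incubated overnight at 37 °C, pH 7.4, with 2 mM BAMF or 2 mM aspirin in phosphate buffer. UV–vis spectra recorded about 350–600 nm (Soret and Q-band region) and compared with native protein.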

Assay [9] has the same target. The assay is described as follows: Induction of chemical modification in bovine heart cytochrome c assessed as change in negative peaks of at 282 nm and 289 nm of tyrosyl side chains at 0.3 to 1.2 mM by circular dichroism analysis.
Assay [10] has the same target. The assay is described as follows: Induction of chemical modification in bovine heart cytochrome c in phosphate buffer assessed as appearance of new peak at 414 nm at 2 mM at pH 7.4 after overnight incubation by UV-vis spectrophotometry. The essentials:
as §2

The target is the same in assay [11]. The assay can be described thus: Induction of chemical modification in bovine heart cytochrome c assessed as denaturation temperature at 0.6 mM by UV-vis spectrophotometry (Tm = 56.5 +/- 0.1 degC).
Assay [12] concerns the target Lysozyme C (Gallus gallus) (UniProt P00698). The assay can be described thus: Induction of chemical modification in chicken egg white lysozyme assessed as effect on enzyme activity at 0.3 to 1.2 mM by UV-vis spectrophotometry. The essentials: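 Lysozyme (50 µM) modified overnight at 37 °C with 0.3, 0.6, 0.9 or 1.2 mM BAMF in 50 mM phosphate pH 7.4. Hydrolytic activity read turbidimetrically as the fall in A450 of a bacterial cell suspension over 1500 s. Specific activity plotted against BAMF concentration.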

Assay [13] deals with Cytochrome c (Bos taurus) (UniProt P62894). The assay can be described thus: Induction of chemical modification in bovine heart cytochrome c tertiary structure assessed as effect on adduct formation at 0.3 to 1.2 mM by circular dichroism analysis.
The target is the same in assay [14]. The assay can be described thus: Induction of chemical modification in bovine heart cytochrome c assessed as denaturation temperature at 0.9 mM by UV-vis spectrophotometry (Tm = 56.5 +/- 0.1 degC).
For assay [15] the target is unchanged. The assay can be described thus: Induction of chemical modification in bovine heart cytochrome c in phosphate buffer assessed as adduct formation at heme center at 2 mM at pH 7.4 after 1 hr by UV-vis spectrophotometry. The essentials: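 Cytochrome c treated with 2 mM acetylating agent in phosphate buffer pH 7.4. Heme redox/reduction kinetics followed by absorbance at 550 nm over 1 h, with aspirin at 2 mM as the reference acetylating agent.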

For assay [16] the target is unchanged. The assay can be described thus: Induction of chemical modification in bovine heart cytochrome c in phosphate buffer assessed as appearance of new peak at 413 nm at 2 mM at pH 7.4 after overnight incubation by UV-vis spectrophotometry. The procedure, abridged:
as §2

Calls of active or inactive are those of the source. The calls are words filed in the database; no cut-off is given here.

With `CC(=O)OCc1ccc(COC(C)=O)o1`, the outcome in assay [1], in assay [2], in assay [6], in assay [7], in assay [9] and in assay [12] was inactive. Besides, the outcome in assay [13] was inactive. Moreover, the Tm in [3] was 53 °C; in assay [5], 54.8 °C; in [11] it was 54.7 °C; in assay [14] it was 53.8 °C. Moreover, the result in [4], in [8], in [10] and in assay [15] was Active.

`CC(=O)Oc1ccccc1C(=O)O`: the result in [16] was Active.

What is called Tm is the temperature at the midpoint of the melting transition.

For the origin of these results see ChEMBL document CHEMBL3397004, “Furan-based acetylating agent for the chemical modification of proteins” (Bioorg Med Chem, 2015).
